# PMC2652733 (Bioconjugate chemistry, 2009)
# Tests used:
# RIF tumors = test: In vivo photosensitizing; design: species or system C3H mice
# RIF tumor cells = test: In vitro photosensitizing efficacy; type: cell-based; conditions: for in vitro photosensitizing ability: lower light and drug doses, RIF cells; for in vitro photosensitizing ability (comparative): 24 h post-incubation, light dose 6.0 J/cm^2, drug concentration 1.0 μM and higher, 700 nm
# Method in brief: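 RIF cells were grown in α-MEM with 10% FCS and plated at 5 × 10³ cells/well overnight. Test compound was added at varied concentrations for 24 h at 37°C in the dark, then replaced with drug-free medium. Cells were irradiated with a 700 nm dye laser (3.2 mW/cm², 0-6 J/cm²) and kept 48 h in the dark. MTT was added for 4 h, followed by DMSO and a 560 nm read. Survival was expressed as % of the drug-no-light control, with 4 replicate wells.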
# [1] = Biodistribution of 124I-labeled compounds; type: in vivo, C3H mice bearing RIF tumors
# Method in brief: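 RIF cells (3 × 10⁵ in 30 μl complete α-MEM) were implanted s.c. in the axilla of C3H mice and grown to 4-5 mm diameter (~5 days). The 124I-labelled test compound, in saline with 10% ethanol, was given via tail vein at 50-200 μCi. Thyroid uptake was not blocked. 3-4 mice per time point were killed at 24-96 h. Organs, blood and tail were weighed and gamma-counted, giving %ID/g.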
# [2] = dose 2μmol/kg, 705 nm, 135 J/cm^2, 75 mW/cm^2
# [3] = 24h PI, C3H mice bearing RIF tumors, i.v. 50-200 uCi
molecule,measurement,setting,value
"CCc1c(C)c2cc3nc(cc4[nH]c(c5c6nc(cc1[nH]2)C(C)=C6C(=O)C5)[C@@H](CCC(=O)OC)[C@@H]4C)C(C)=C3C(C)OCc1cccc(I)c1 (stereo partly shown) [compound 1, 3-{1’- (3-iodobenzyloxy)ethyl}pyropheophorbide-a methyl ester]",mice tumor free on day 60,"RIF tumors; dose 1.5 μmol/kg i.v., 665 nm, 135 J/cm^2, 75 mW/cm^2 at 24 h post injection, 5 mice/group",4/5
"CCCCCCN1C(=O)C2=C(C)c3cc4[nH]c(cc5nc(cc6[nH]c(c(c2n3)C1=O)[C@@H](CCC(=O)OC)[C@@H]6C)C(C)=C5C(C)OCc1cccc(I)c1)c(C)c4CC (stereo partly shown) [compound 4, 3-{1’- (3-iodobenzyloxy)ethyl}purpurin-18-N-hexylimide methyl ester]",in vitro photosensitizing ability,RIF tumor cells,ineffective
same,toxicity after PDT treatment,RIF tumors; [2],toxic and all mice died within 24 h PDT treatment
"CCCCCCOC(C)C1=C(C)c2cc3[nH]c(c4c5nc(cc6[nH]c(cc1n2)c(C)c6CC)C(C)=C5C(=O)N(Cc1cccc(I)c1)C4=O)[C@@H](CCC(=O)OC)[C@@H]3C (stereo partly shown) [compound 5, 3-{1’- (Hexyloxy)ethyl}purpurin-18-N-(3-iodo)benzylimide methyl ester]",in vitro photosensitizing ability (comparative),RIF tumor cells,more effective than the structural isomer 4
same,in vitro photosensitizing ability,RIF tumor cells,ineffective
same,in vivo PDT activity,RIF tumors; [2],did not show any significant activity
same,in vivo PDT activity,"RIF tumors; doses 2.5 and 3.0 μmol/kg, 705 nm, 135 J/cm^2, 75 mW/cm^2",quite effective
"CCc1c(C)c2cc3nc(cc4[nH]c(c5c6nc(cc1[nH]2)C(C)=C6C(=O)N(Cc1cccc(I)c1)C5=O)[C@@H](CCC(=O)OC)[C@@H]4C)C(C)=C3C(C)OC (stereo partly shown) [compound 10, 3-{1’- (methoxy)ethyl}purpurin-18-N-(3-iodo)benzylimide methyl ester]",tumor uptake (abstract statement),[1]; methyl ether analog versus purpurinimide 5,improved tumor uptake
same,in vitro photosensitizing ability (comparative),RIF tumor cells,enhanced efficacy over the isomers 4 and 5
same,"in vivo PDT efficacy, fold less effective over the lead compound 1","RIF tumors; 705 nm (10), 135 J/cm^2, 75 mW/cm^2, 24 h post-injection",at least 1.5 fold
same,in vivo PDT activity compared with hexyl ether analog 5,"RIF tumors; doses of 1.0 and 2.5 mmol/kg, 705 nm, 135 J/cm^2, 75 mW/cm^2, 24 h post-injection",enhanced activity
^124I- labeled analog of 3-{1’- (3-iodobenzyloxy)ethyl}purpurin-18-N-hexylimide methyl ester [compound 8],liver uptake in comparison of the 124I-analog of pyropheophorbide 1,[1]; [3],32 fold
same,spleen uptake in comparison of the 124I-analog of pyropheophorbide 1,[1]; [3],85 fold
